18 molecules from ChEMBL document CHEMBL3046780, “Syntheses and herbicidal activity of new triazolopyrimidine-2-sulfonamides as acetohydroxyacid synthase inhibitor” (Bioorg Med Chem, 2010) can be followed below.

Each structure is given as a SMILES string.

The test system of one test is Amaranthus retroflexus. The test can be described thus: Post-emergence herbicidal activity against Amaranthus retroflexus assessed as growth inhibition at 150 g ai/ha measured 15 days post compound treatment under green house conditions. As to conditions: 360 h, read-out: GI. The class given is functional. In a few lines: (§1)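 Compounds formulated as 100 g/L emulsifiable concentrate (DMF solvent, Tween-80 emulsifier), diluted with water, sprayed post-emergence on pot-grown weeds in clay soil (pH 6.5, 1.6% organic matter). Seeds sown 1-3 cm deep, grown at 15-30 °C. Dicots were treated at the 2-leaf stage and monocots at the 1-leaf stage. Untreated and DMF-treated controls were included. Injury was rated visually 15 days after treatment.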

For another test, the system named is Brassica juncea. The test can be described thus: Post-emergence herbicidal activity against Brassica juncea assessed as growth inhibition at 150 g ai/ha measured 15 days post compound treatment under green house conditions. The class given is functional. As to conditions: 360 h, read-out: GI. Put shortly: as §1
A further test has as its system Poa annua. The test can be described thus: Post-emergence herbicidal activity against Poa annua assessed as growth inhibition at 150 g ai/ha measured 15 days post compound treatment under green house conditions. The class given is functional. As to conditions: 360 h, read-out: GI. Put shortly:
as §1

Test [1] addresses T1, Acetolactate synthase, chloroplastic (Arabidopsis thaliana, UniProt P17597).
T1 sequence (P17597 whole entry): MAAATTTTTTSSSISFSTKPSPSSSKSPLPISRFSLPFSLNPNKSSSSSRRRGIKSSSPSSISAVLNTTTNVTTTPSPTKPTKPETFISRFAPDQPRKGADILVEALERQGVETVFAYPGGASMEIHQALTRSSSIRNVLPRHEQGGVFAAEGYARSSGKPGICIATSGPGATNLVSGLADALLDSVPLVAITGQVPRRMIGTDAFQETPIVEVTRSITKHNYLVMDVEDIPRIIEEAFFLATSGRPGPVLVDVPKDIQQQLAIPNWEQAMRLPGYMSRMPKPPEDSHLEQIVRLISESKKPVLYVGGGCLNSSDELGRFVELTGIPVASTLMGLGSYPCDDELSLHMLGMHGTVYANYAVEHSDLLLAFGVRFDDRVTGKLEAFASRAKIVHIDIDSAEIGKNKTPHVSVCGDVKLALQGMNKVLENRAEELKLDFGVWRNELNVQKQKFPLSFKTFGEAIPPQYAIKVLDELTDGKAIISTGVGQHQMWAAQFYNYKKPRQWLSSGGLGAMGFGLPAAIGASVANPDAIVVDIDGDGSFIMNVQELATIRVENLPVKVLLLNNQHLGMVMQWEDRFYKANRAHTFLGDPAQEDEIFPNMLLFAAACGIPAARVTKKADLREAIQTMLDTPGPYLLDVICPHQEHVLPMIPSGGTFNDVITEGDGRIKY

A further test concerns Eclipta prostrata. The test can be described thus: Post-emergence herbicidal activity against Eclipta prostrata assessed as growth inhibition at 150 g ai/ha measured 15 days post compound treatment under green house conditions. Type of test: functional. The conditions noted are these: 360 h, read-out: GI. In a few lines: as §1
The subject of a further test is Echinochloa crus-galli. The test can be described thus: Post-emergence herbicidal activity against Echinochloa crus-galli (barnyard grass) assessed as growth inhibition at 150 g ai/ha measured 15 days post compound treatment under green house conditions. Type of test: functional. The conditions noted are these: 360 h, read-out: GI. Put shortly: as §1
The test system of the next test is Digitaria sanguinalis. The test can be described thus: Post-emergence herbicidal activity against Digitaria sanguinalis (hairy crabgrass) assessed as growth inhibition at 150 g ai/ha measured 15 days post compound treatment under green house conditions. The class given is functional. The conditions noted are these: 360 h, read-out: GI. In a few lines:
as §1

Usually Ki stands for a dissociation constant, usually derived from enzyme kinetics or from competition with a known ligand. A higher Ki goes with weaker binding. As to `COc1ccn2nc(S(=O)(=O)Nc3ccc(Br)cc3)nc2n1`, the inhibition of growth at 150 g/ha in the test on Amaranthus retroflexus, in the test with Brassica juncea, in the test with Poa annua, in the test with Eclipta prostrata, in the test on Echinochloa crus-galli and in the test with Digitaria sanguinalis was less than 50% throughout. Further, the Ki in test [1] was more than 1000 µM.
With `COc1ccn2nc(S(=O)(=O)Nc3ccccc3Br)nc2n1`, the inhibition of growth at 150 g/ha with Amaranthus retroflexus is 50%; in the test on Brassica juncea, not below 80%; in the test with Poa annua it was less than 50%; with Eclipta prostrata, not below 80%; in the test on Echinochloa crus-galli, less than 50%; in the test with Digitaria sanguinalis, less than 50%. The same molecule came in with a Ki in test [1] of 22.6 µM.
For the molecule `COc1ccn2nc(S(=O)(=O)Nc3ccc(OC(F)(F)F)cc3)nc2n1`, the inhibition of growth at 150 g/ha in the test on Amaranthus retroflexus, with Brassica juncea, with Poa annua, in the test on Eclipta prostrata, with Echinochloa crus-galli and in the test on Digitaria sanguinalis was less than 50% throughout. For the same molecule, in test [1], the Ki was more than 1000 µM.
Turning to `Cc1nc(C)n2nc(S(=O)(=O)Nc3ccc(F)c(F)c3F)nc2c1Cl`, the inhibition of growth at 150 g/ha in the test with Amaranthus retroflexus, with Brassica juncea, with Poa annua, with Eclipta prostrata, in the test on Echinochloa crus-galli and in the test on Digitaria sanguinalis was less than 50% in each case. Also, in test [1], the Ki was more than 1000 µM.
On to `Cc1nc(C)n2nc(S(=O)(=O)Nc3ccccc3F)nc2c1Cl`, for which the inhibition of growth at 150 g/ha with Amaranthus retroflexus is 50%; in the test with Brassica juncea it was 50%; in the test on Poa annua it was less than 50%; in the test on Eclipta prostrata it was 50%; in the test with Echinochloa crus-galli, less than 50%; in the test on Digitaria sanguinalis, less than 50%. The Ki in test [1] worked out at 25.8 µM.
Take `Cc1cc2nc(S(=O)(=O)Nc3ccc(F)c(F)c3F)nn2c(C)n1`: the inhibition of growth at 150 g/ha with Amaranthus retroflexus was less than 50%; in the test with Brassica juncea it was less than 50%; in the test on Poa annua, less than 50%; in the test with Eclipta prostrata it was 50%; in the test on Echinochloa crus-galli, less than 50%; in the test with Digitaria sanguinalis it was less than 50%. The molecule further had an inhibition constant Ki in test [1] of more than 1000 µM.
Take `Cc1nc(C(F)(F)F)cc2nc(S(=O)(=O)Nc3ccc(F)c(F)c3F)nn12`: the inhibition of growth at 150 g/ha in the test with Amaranthus retroflexus was less than 50%; in the test with Brassica juncea, less than 50%; with Poa annua, less than 50%; in the test with Eclipta prostrata it was 50%; in the test on Echinochloa crus-galli it was less than 50%; in the test on Digitaria sanguinalis, less than 50%. Also, the inhibition constant (Ki) in test [1] is more than 1000 µM.
Regarding `Cc1nc(C)n2nc(S(=O)(=O)Nc3ccc(C(F)(F)F)cc3)nc2c1Cl`, the inhibition of growth at 150 g/ha was 50% in the test with Amaranthus retroflexus; less than 50% in the test with Brassica juncea; less than 50% in the test with Poa annua; 50% with Eclipta prostrata; less than 50% with Echinochloa crus-galli; less than 50% with Digitaria sanguinalis. The molecule also came in with a Ki in test [1] of more than 1000 µM.
As to `Cc1cc2nc(S(=O)(=O)Nc3ccccc3F)nn2c(C)n1`, the inhibition of growth at 150 g/ha with Amaranthus retroflexus is 50%; in the test with Brassica juncea, 50%; with Poa annua, less than 50%; in the test on Eclipta prostrata, 50%; in the test on Echinochloa crus-galli it was less than 50%; with Digitaria sanguinalis, less than 50%. In test [1], this molecule displayed a Ki of 27.7 µM.
On to `Cc1nc(C(F)(F)F)cc2nc(S(=O)(=O)Nc3ccccc3F)nn12`, for which the inhibition of growth at 150 g/ha was 50% with Amaranthus retroflexus; 50% in the test on Brassica juncea; less than 50% in the test with Poa annua; 50% in the test on Eclipta prostrata; less than 50% with Echinochloa crus-galli; less than 50% in the test on Digitaria sanguinalis. For the same molecule, the Ki in test [1] was determined as 569 µM.
Regarding `Cc1nc(C(F)(F)F)cc2nc(S(=O)(=O)Nc3cc(F)ccc3F)nn12`, the inhibition of growth at 150 g/ha in the test with Amaranthus retroflexus, in the test with Brassica juncea, with Poa annua, in the test with Eclipta prostrata, in the test on Echinochloa crus-galli and in the test on Digitaria sanguinalis was less than 50% throughout.
For `Cc1cc2nc(S(=O)(=O)Nc3ccc(C(F)(F)F)cc3Cl)nn2c(C)n1`, the inhibition of growth at 150 g/ha in the test on Amaranthus retroflexus, with Brassica juncea, with Poa annua, in the test on Eclipta prostrata, in the test with Echinochloa crus-galli and in the test with Digitaria sanguinalis was less than 50% each time. Besides, the inhibition constant (Ki) in test [1] was 178 µM.
Turning to `Cc1cc2nc(S(=O)(=O)Nc3cc(Cl)ccc3C)nn2c(C)n1`, the inhibition of growth at 150 g/ha with Amaranthus retroflexus is less than 50%; in the test with Brassica juncea it was less than 50%; with Poa annua, less than 50%; with Eclipta prostrata, 50%; with Echinochloa crus-galli, less than 50%; with Digitaria sanguinalis, less than 50%. Further, in test [1], the affinity corresponds to a Ki of 7.75 µM.
With `Cc1cc2nc(S(=O)(=O)Nc3cc(F)ccc3F)nn2c(C)n1`, the inhibition of growth at 150 g/ha in the test on Amaranthus retroflexus, with Brassica juncea, with Poa annua, in the test with Eclipta prostrata, with Echinochloa crus-galli and with Digitaria sanguinalis was less than 50% each time. Moreover, in test [1], the Ki turned out to be 28.1 µM.
On to `COc1ccn2nc(S(=O)(=O)Nc3c(F)cccc3F)nc2n1`, for which the inhibition of growth at 150 g/ha in the test with Amaranthus retroflexus is not below 90%; in the test with Brassica juncea, not below 90%; in the test with Eclipta prostrata it was not below 90%; in the test on Echinochloa crus-galli, less than 50%; in the test on Digitaria sanguinalis it was less than 50%. This molecule came in with an inhibition constant (Ki) in test [1] of 18.5 µM.
In the case of `COc1ccn2nc(S(=O)(=O)Nc3cc(F)c(F)c(F)c3)nc2n1`, the inhibition of growth at 150 g/ha in the test on Amaranthus retroflexus, in the test on Brassica juncea, in the test on Poa annua, in the test on Eclipta prostrata, with Echinochloa crus-galli and in the test with Digitaria sanguinalis was less than 50% each time. The molecule also had an inhibitory constant (Ki) in test [1] of more than 1000 µM.
For `COc1ccn2nc(S(=O)(=O)Nc3cc(F)ccc3F)nc2n1`, the inhibition of growth at 150 g/ha is 50% in the test on Amaranthus retroflexus; 50% in the test on Brassica juncea; less than 50% with Poa annua; 50% in the test with Eclipta prostrata; less than 50% in the test on Echinochloa crus-galli; less than 50% in the test with Digitaria sanguinalis. In test [1], this molecule returned a Ki of 53.3 µM.
Take `COc1ccn2nc(S(=O)(=O)Nc3ccccc3F)nc2n1`: the inhibition of growth at 150 g/ha was 50% in the test on Amaranthus retroflexus; 50% in the test with Brassica juncea; less than 50% in the test with Poa annua; not below 80% in the test with Eclipta prostrata; less than 50% in the test with Echinochloa crus-galli; less than 50% in the test on Digitaria sanguinalis. In addition, the Ki in test [1] turned out to be 25.9 µM.
